This note sets out measurements from ChEMBL document CHEMBL1148651, “Potent antitumor 9-anilinoacridines and acridines bearing an alkylating N-mustard residue on the acridine chromophore: synthesis and biological activity” (J Med Chem, 2006).

Assay [1] deals with CCRF-CEM. Briefly: Antiproliferative activity against human taxol resistant CCRF-CEM cell line. The assay is classed as functional, cell-based. The gist of the method:
(§1)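 Leukemic CCRF-CEM parent and resistant sublines were exposed for 72 h, then given phenazine methosulfate-XTT at 37 °C for 6 h. Absorbance was read at 450 and 630 nm. Six or seven concentrations were tested in duplicate, and IC50 came from median-effect plot analysis. Resistance fold is relative to the parent CCRF-CEM IC50.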

The test system of assay [2] is CCRF-CEM. Briefly: Antiproliferative activity against human CCRF-CEM cell line. Format: functional, cell-based.
The subject of assay [3] is CCRF-CEM. Briefly: Antiproliferative activity against human vinblastine resistant CCRF-CEM cell line. The assay is classed as functional, cell-based. Summed up: as §1
A further assay concerns HCT-116. Put plainly: Antiproliferative activity against human HCT116 cell line. The assay is classed as functional, cell-based. Summed up:
(§2)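 Growth inhibition after 72 h continuous exposure. Solid tumour lines were read by sulforhodamine B. Six or seven concentrations per compound were tested in duplicate. IC50 came from median-effect (mass-action law) dose-effect analysis.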

Assay [4] concerns MX1. Put plainly: Antiproliferative activity against human MX1 cell line. Format: functional, cell-based. The gist of the method: as §2
A further assay deals with A549. Briefly: Antiproliferative activity against human A549 cell line. Format: functional, cell-based. Summed up: as §2
In assay [5] the test system is Mus musculus. Put plainly: Toxicity against nude mouse xenografted with human MX1 cell line assessed as weight loss at 4 mg/kg, iv after 17 days. Format: functional. The gist of the method:
(§3)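 MX-1 xenograft nude mice were implanted with 50 µg tissue subcutaneously on day 0. They were treated iv by tail vein every 2 or 3 days in 20 µL DMSO plus 180 µL saline. Toxicity is the maximum body weight loss (%) relative to initial pretreatment body weight, on the day indicated.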
For orientation: In xenograft studies the graft and the host belong to different species.

Assay [6] concerns MX1. Put plainly: Antitumor activity against human MX1 cell line xenografted in nude mouse at 4 mg/kg, iv after 19 days. Format: functional. The gist of the method: (§4)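 Nude mice were implanted subcutaneously with MX-1 tumour tissue (50 µg) on day 0. Doses were given iv via the tail vein every 2 or 3 days (Q2D or Q3D schedules) in 20 µL DMSO plus 180 µL saline. Tumour volume was measured by caliper (length × width × height). Result is T/C (%) on the stated day.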

Assay [7] concerns Mus musculus. Put plainly: Toxicity against nude mouse xenografted with human MX1 cell line assessed as weight loss at 2 mg/kg, iv after 14 days. Format: functional. The gist of the method:
as §3

Assay [8] relates to MX1. Briefly: Antitumor activity against human MX1 cell line xenografted in nude mouse at 2 mg/kg, iv after 14 days. The assay is classed as functional. Summed up:
as §4

For assay [9], the system named is Mus musculus. Briefly: Toxicity against nude mouse xenografted with human MX1 cell line assessed as weight loss at 10 mg/kg, iv after 19 days. Format: functional.
Assay [10] concerns Mus musculus. Briefly: Toxicity against nude mouse xenografted with human MX1 cell line assessed as weight loss at 10 mg/kg, iv after 17 days. Format: functional.
For assay [11], the system named is MX1. Briefly: Antitumor activity against human MX1 cell line xenografted in nude mouse at 10 mg/kg, iv after 15 days. Format: functional. Summed up: as §4
Assay [12] concerns Mus musculus. Briefly: Toxicity against nude mouse xenografted with human MX1 cell line assessed as weight loss at 10 mg/kg, iv after 13 days. Format: functional. Summed up:
as §3

The subject of assay [13] is Mus musculus. Briefly: Toxicity against nude mouse xenografted with human MX1 cell line assessed as weight loss at 2 mg/kg, iv after 12 days. The assay is classed as functional. The gist of the method:
as §3

Assay [14] concerns Mus musculus. Put plainly: Toxicity against nude mouse xenografted with human MX1 cell line assessed as weight loss at 1.5 mg/kg, iv after 14 days. The assay is classed as functional. The gist of the method:
as §3

For assay [15], the system named is MX1. Briefly: Antitumor activity against human MX1 cell line xenografted in nude mouse at 1.5 mg/kg, iv after 14 days. Format: functional. The gist of the method: as §4

A word on the IC50: it is the point on the concentration scale where inhibition reaches its midpoint. A higher IC50 goes with weaker potency in that assay. On to `CCOC(=O)Nc1cc(CO)cc(Nc2c3ccccc3nc3c(OCCN(CCCl)CCCl)cccc23)c1`, for which the IC50 in the assay on CCRF-CEM [1] came to 126 nM; with CCRF-CEM [2], 25.7 nM; in the assay on CCRF-CEM [3] it was 231 nM; with HCT-116 it was 59.5 nM; with MX1 [4], 55.5 nM; in the assay with A549, 94 nM.
With `Nc1cc(CO)cc(Nc2c3ccccc3nc3c(OCCCCN(CCCl)CCCl)cccc23)c1`, the IC50 was 40.5 nM with CCRF-CEM [1]; 4.2 nM in the assay with CCRF-CEM [2]; 111 nM with CCRF-CEM [3]; 9.5 nM in the assay with HCT-116; 2.4 nM in the assay on MX1 [4]; 5.3 nM with A549.
`Cc1cc(N)cc(Nc2c3ccccc3nc3c(OCCN(CCCl)CCCl)cccc23)c1`: the concentration for half-maximal inhibition (IC50) with CCRF-CEM [1] is 21.7 nM; in the assay on CCRF-CEM [2], 4.1 nM; in the assay with CCRF-CEM [3] it was 18.8 nM; in the assay on HCT-116 it was 23.2 nM; in the assay with MX1 [4] it was 21.9 nM; in the assay on A549 it was 44.9 nM. The Activity in the assay on Mus musculus [5] is reported as 15%; in the assay on MX1 [6], 79%.
Take `Nc1cc(CO)cc(Nc2c3ccccc3nc3c(OCCN(CCCl)CCCl)cccc23)c1`: the IC50 is 63.3 nM with CCRF-CEM [1]; 6.7 nM in the assay on CCRF-CEM [2]; 126 nM with CCRF-CEM [3]; 7.7 nM with HCT-116; 6.6 nM in the assay with MX1 [4]; 32.4 nM in the assay with A549.
Turning to `ClCCN(CCCl)CCCCOc1cccc2cc3ccccc3nc12`, the IC50 came out at 393 nM in the assay on CCRF-CEM [1]; 51.2 nM with CCRF-CEM [2]; 308 nM in the assay on CCRF-CEM [3]; 118 nM in the assay with HCT-116; 82 nM in the assay with MX1 [4]; 226 nM with A549.
In the case of `COc1cc(N)cc(Nc2c3ccccc3nc3c(OCCCCN(CCCl)CCCl)cccc23)c1`, the 50% inhibitory concentration (IC50) in the assay on CCRF-CEM [1] was determined as 43.9 nM; with CCRF-CEM [2], 4.2 nM; in the assay with CCRF-CEM [3], 51.3 nM; with HCT-116, 13.8 nM; with MX1 [4], 5.6 nM; with A549, 19 nM. For the same compound, the Activity with Mus musculus [7] stood at 8%; in the assay with MX1 [8], 77%.
Take `Nc1cc(CO)cc(Nc2c3ccccc3nc3ccccc23)c1`: the IC50 in the assay on A549 stood at 47 nM. That is a double-digit nanomolar value.
For the compound `Cc1ccc(N)cc1Nc1c2ccccc2nc2c(OCCN(CCCl)CCCl)cccc12`, the IC50 came to 46.5 nM in the assay on CCRF-CEM [1]; 8 nM with CCRF-CEM [2]; 31.2 nM in the assay with CCRF-CEM [3]; 9 nM in the assay with HCT-116; 7.1 nM in the assay on MX1 [4]; 31.6 nM in the assay with A549.
As for `COc1ccc(Nc2c3ccccc3nc3c(OCCCCN(CCCl)CCCl)cccc23)cc1N`, the IC50 was 89.9 nM with CCRF-CEM [1]; 5.9 nM with CCRF-CEM [2]; 86.5 nM with CCRF-CEM [3]; 8.3 nM in the assay on HCT-116; 5.6 nM in the assay on MX1 [4]; 19 nM in the assay on A549.
Consider `CC(=O)O[C@H]1C(=O)[C@@]2(C)[C@H]([C@H](OC(=O)c3ccccc3)[C@]3(O)C[C@H](OC(=O)[C@H](O)[C@@H](NC(=O)c4ccccc4)c4ccccc4)C(C)=C1C3(C)C)[C@]1(OC(C)=O)CO[C@@H]1C[C@@H]2O` [PACLITAXEL], for which the half-inhibitory concentration (IC50) with CCRF-CEM [1] worked out at 484 nM; in the assay with CCRF-CEM [2], 1.1 nM; with CCRF-CEM [3], 1730 nM; in the assay with MX1 [4], 22.5 nM; in the assay with A549 it was 2.1 nM.
As for `COc1ccc(Nc2c3ccccc3nc3c(OCCN(CCCl)CCCl)cccc23)cc1N`, the IC50 in the assay on CCRF-CEM [1] turned out to be 57.5 nM; with CCRF-CEM [2], 12.3 nM; with CCRF-CEM [3], 60.1 nM; in the assay with HCT-116 it was 48.2 nM; in the assay with MX1 [4], 24.1 nM; in the assay on A549, 118 nM.
As for `CC[C@]1(O)C[C@@H]2CN(CCc3c([nH]c4ccccc34)[C@@](C(=O)OC)(c3cc4c(cc3OC)N(C)[C@H]3[C@@](O)(C(=O)OC)[C@H](OC(C)=O)[C@]5(CC)C=CCN6CC[C@]43[C@@H]65)C2)C1` [VINBLASTINE], the half-maximal inhibitory concentration (IC50) in the assay on CCRF-CEM [1] is 28.7 nM; in the assay with CCRF-CEM [2], 0.4 nM; in the assay on CCRF-CEM [3], 207 nM; with HCT-116 it was 0.7 nM; in the assay on MX1 [4], 2 nM; in the assay with A549 it was 1.1 nM.
Take `COc1cc(N)cc(Nc2c3ccccc3nc3c(OCCN(CCCl)CCCl)cccc23)c1`: the half-inhibitory concentration (IC50) turned out to be 49.8 nM with CCRF-CEM [1]; 11.9 nM in the assay on CCRF-CEM [2]; 46.9 nM with CCRF-CEM [3]; 53.8 nM in the assay on HCT-116; 28.1 nM in the assay with MX1 [4]; 90.2 nM in the assay on A549. The Activity is 10% in the assay with Mus musculus [9], 10% in the assay with Mus musculus [10], 96% with MX1 [11] and 15% with Mus musculus [12].
As for `OCc1cc(O)cc(Nc2c3ccccc3nc3c(OCCN(CCCl)CCCl)cccc23)c1`, the half-inhibitory concentration (IC50) came to 139 nM in the assay on CCRF-CEM [1]; 6.9 nM with CCRF-CEM [2]; 152 nM with CCRF-CEM [3]; 125 nM with HCT-116; 58 nM in the assay on MX1 [4]; 108 nM with A549.
Turning to `Cc1ccc(N)cc1Nc1c2ccccc2nc2c(OCCCCN(CCCl)CCCl)cccc12`, the IC50 with CCRF-CEM [1] came to 57.8 nM; in the assay with CCRF-CEM [2], 4.3 nM; with CCRF-CEM [3] it was 42.3 nM; in the assay on HCT-116, 13.6 nM; in the assay with MX1 [4] it was 9.2 nM; in the assay on A549 it was 15.4 nM. Besides, the Activity was 21% in the assay with Mus musculus [13] and 20% in the assay with MX1 [8].
For the compound `ClCCN(CCCl)CCOc1cccc2cc3ccccc3nc12`, the 50% inhibitory concentration (IC50) amounted to 117 nM with CCRF-CEM [1]; 37.6 nM with CCRF-CEM [2]; 163 nM in the assay on CCRF-CEM [3]; 94.9 nM in the assay on HCT-116; 70.8 nM in the assay on MX1 [4]; 137 nM in the assay with A549.
Regarding `OCc1cc(O)cc(Nc2c3ccccc3nc3c(OCCCCN(CCCl)CCCl)cccc23)c1`, the IC50 in the assay on CCRF-CEM [1] came out at 117 nM; in the assay on CCRF-CEM [2] it was 5.9 nM; with CCRF-CEM [3], 338 nM; in the assay on HCT-116 it was 9.1 nM; in the assay with MX1 [4], 7.2 nM; in the assay with A549 it was 25.1 nM.
For `Cc1cc(N)cc(Nc2c3ccccc3nc3c(OCCCCN(CCCl)CCCl)cccc23)c1`, the half-maximal inhibitory concentration (IC50) is 61.1 nM in the assay with CCRF-CEM [1]; 3.7 nM in the assay on CCRF-CEM [2]; 54.5 nM in the assay with CCRF-CEM [3]; 9.1 nM with HCT-116; 10 nM with MX1 [4]; 8.9 nM with A549. For the same compound, the Activity with Mus musculus [14] was found to be 8%; with MX1 [15] it was 6%.
For the compound `ClCCN(CCCl)CCCOc1cccc2cc3ccccc3nc12`, the 50% inhibitory concentration (IC50) in the assay on CCRF-CEM [1] came to 150 nM; with CCRF-CEM [2] it was 35.3 nM; in the assay with CCRF-CEM [3], 253 nM; in the assay on HCT-116, 135 nM; in the assay with MX1 [4] it was 82.7 nM; with A549, 166 nM.
